The source of these data is ChEMBL document CHEMBL3596178, “Synthesis and biological evaluation of curcumin derivatives containing NSAIDs for their anti-inflammatory activity” (Bioorg Med Chem Lett, 2015).

The source made the active and inactive calls. No cut-off for these calls is given here.

One experiment has as its system RAW264.7. Description: Inhibition of TPA-induced cell proliferation of mouse RAW264.7 cells. Type of experiment: functional, cell-based. In short, it runs like this:
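RAW 264.7 macrophages; proliferation measured by MTT assay. IC50 reported as mean±SD of three independent experiments.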

Experiment [1] deals with Mus musculus. Description: Anti-inflammatory activity in BALB/c mouse assessed as reduction in TPA-induced ear edema by measuring weight of ear punches at 0.75 uM applied topically 6 mins before to TPA treatment. Type of experiment: functional. In short, it runs like this: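 Female BALB/c mice; TPA applied topically to ears, test agents applied topically 6 min before TPA. Edema read as weight of 6 mm diameter ear punch biopsies. Screening concentration 0.75 µM.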

In experiment [2] the test system is Mus musculus. Description: Anti-inflammatory activity in BALB/c mouse model of TPA-induced ear edema assessed as reduction in inflammatory cells infiltration at 0.75 uM applied topically 6 mins before to TPA treatment by H and E staining method. Type of experiment: functional, organism-based. The gist of the method: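 Female BALB/c mouse ears pretreated topically with agents or acetone (control), then TPA applied topically. Ear sections stained with H&E and assessed histologically for epidermal hyperkeratosis, stratum corneum thickening and inflammatory cell infiltration.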

Experiment [3] has as its system Mus musculus. Description: Anti-inflammatory activity in BALB/c mouse model of TPA-induced ear edema assessed as reduction in TNFalpha levels at 0.75 uM applied topically 6 mins before to TPA treatment by immunohistochemistry. It counts as functional, organism-based.
Experiment [4] concerns Mus musculus. Description: Anti-inflammatory activity in BALB/c mouse model of TPA-induced ear edema assessed as reduction in Ikappa-Balpha phosphorylation level at 0.75 uM applied topically 6 mins before to TPA treatment by immunohistochemistry. Type of experiment: functional, organism-based. The gist of the method:
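TPA-induced ear edema in BALB/c mice, agents applied topically before TPA. Ear tissue examined immunohistochemically with an anti-phospho-Ser36 IκBα antibody and a nonphosphorylated IκB antibody.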

Experiment [5] relates to Mus musculus. Description: Anti-inflammatory activity in BALB/c mouse model of TPA-induced ear edema assessed as reduction in IKK activity level at 0.75 uM applied topically 6 mins before to TPA treatment by immunohistochemistry. Type of experiment: functional, organism-based.
For experiment [6], the system named is Mus musculus. Description: Anti-inflammatory activity in BALB/c mouse model of TPA-induced ear edema assessed as reduction in phosphorylated p65 level at 0.75 uM applied topically 6 mins before to TPA treatment by immunohistochemistry. Type of experiment: functional, organism-based. In short, it runs like this:
(§1)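 TPA-induced ear edema in BALB/c mice, agents applied topically before TPA. Ear tissue examined immunohistochemically with a nonphosphorylated p65 antibody and an anti-phospho-Ser536 p65 antibody.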

For experiment [7], the system named is Mus musculus. Description: Anti-inflammatory activity in BALB/c mouse model of TPA-induced ear edema assessed as reduction in p65 nuclear translocation at 0.75 uM applied topically 6 mins before to TPA treatment by immunohistochemistry. It counts as functional, organism-based. In short, it runs like this:
as §1

For experiment [8], the system named is Mus musculus. Description: Anti-inflammatory activity in BALB/c mouse model of TPA-induced ear edema assessed as reduction in IL-1beta levels at 0.75 uM applied topically 6 mins before to TPA treatment by immunohistochemistry. Type of experiment: functional, organism-based.
Experiment [9] relates to Mus musculus. Description: Anti-inflammatory activity in BALB/c mouse model of TPA-induced ear edema assessed as reduction in IL-6 levels at 0.75 uM applied topically 6 mins before to TPA treatment by immunohistochemistry. Type of experiment: functional, organism-based.

Turning to `COc1cc(/C=C/C(=O)CC(=O)/C=C/c2ccc(OC(=O)c3ccccc3OC(C)=O)c(OC)c2)ccc1OC(=O)c1ccccc1OC(C)=O`, the IC50 (as a rule, the concentration that gives 50% inhibition) in the experiment with RAW264.7 was greater than 30 µM. In addition, the “inhibition (INH)” value with Mus musculus [1] was found to be 87.8%.

`COc1cc(/C=C/C(=O)CC(=O)/C=C/c2ccc(OC(=O)c3ccccc3OC(C)=O)c(OC)c2)ccc1O`: in the experiment on RAW264.7, the IC50 is greater than 30 µM. In addition, in the experiment with Mus musculus [1], the “inhibition (INH)” value was 10%.

In turn, `COc1cc(/C=C/C(=O)CC(=O)/C=C/c2ccc(OC(=O)C(C)c3ccc(CC(C)C)cc3)c(OC)c2)ccc1OC(=O)C(C)c1ccc(CC(C)C)cc1` (stereo unspecified) showed an IC50 in the experiment with RAW264.7 of 7.36 µM.

`COc1cc(/C=C/C(=O)CC(=O)/C=C/c2ccc(OC(=O)c3ccccc3Nc3cccc(C(F)(F)F)c3)c(OC)c2)ccc1O` had an IC50 in the experiment with RAW264.7 of 5.54 µM. In the experiment on Mus musculus [1], the “inhibition (INH)” value came to 90%.

Consider `O=C(O)c1ccccc1O`, for which the inhibition result in the experiment on Mus musculus [2] is “Active”.

Compound `COc1cc(/C=C/C(=O)CC(=O)/C=C/c2ccc(OC(=O)c3cc(-c4ccc(F)cc4F)ccc3O)c(OC)c2)ccc1O` returned an IC50 with RAW264.7 of 12.9 µM. Moreover, in the experiment with Mus musculus [1], the “inhibition (INH)” value was determined as 10%.

Turning to `COc1cc(/C=C/C(=O)CC(=O)/C=C/c2ccc(OC(=O)Cc3ccccc3Nc3c(Cl)cccc3Cl)c(OC)c2)ccc1OC(=O)Cc1ccccc1Nc1c(Cl)cccc1Cl`, the IC50 with RAW264.7 is greater than 30 µM. In the experiment on Mus musculus [1], the “inhibition (INH)” value amounted to 10%.

As to `COc1cc(/C=C/C(=O)CC(=O)/C=C/c2ccc(OC(=O)c3ccccc3Nc3cccc(Cl)c3C)c(OC)c2)ccc1OC(=O)c1ccccc1Nc1cccc(Cl)c1C`, the 50% inhibitory concentration (IC50) in the experiment on RAW264.7 worked out at 28 µM. Further, the “inhibition (INH)” value in the experiment on Mus musculus [1] stood at 10%.

As to `O=C(Oc1ccccc1C(=O)O)c1ccccc1O`, the inhibition entry in the experiment on Mus musculus [2] is “Active”.

In turn, `COc1cc(/C=C/C(=O)CC(=O)/C=C/c2ccc(OC(=O)C(C)c3cccc(C(=O)c4ccccc4)c3)c(OC)c2)ccc1OC(=O)C(C)c1cccc(C(=O)c2ccccc2)c1` (stereo unspecified) displayed an IC50 with RAW264.7 greater than 30 µM. The “inhibition (INH)” value in the experiment with Mus musculus [1] is reported as 10%.

With `COc1cc(/C=C/C(=O)CC(=O)/C=C/c2ccc(OC(=O)C(C)c3cccc(C(=O)c4ccccc4)c3)c(OC)c2)ccc1O` (stereo unspecified), the IC50 in the experiment on RAW264.7 came out at 8.98 µM. For the same compound, the “inhibition (INH)” value with Mus musculus [1] is recorded as 68.8%.

With `COc1cc(/C=C/C(=O)CC(=O)/C=C/c2ccc(OC(=O)c3ccccc3Nc3cccc(C(F)(F)F)c3)c(OC)c2)ccc1OC(=O)c1ccccc1Nc1cccc(C(F)(F)F)c1`, the IC50 in the experiment on RAW264.7 was 12.9 µM. Also, the “inhibition (INH)” value with Mus musculus [1] is recorded as 10%.

In turn, `COc1cc(/C=C/C(=O)CC(=O)/C=C/c2ccc(OC(=O)c3ccccc3Nc3cccc(Cl)c3C)c(OC)c2)ccc1O` came in with an IC50 in the experiment with RAW264.7 of 9.2 µM. In addition, in the experiment with Mus musculus [1], the “inhibition (INH)” value is on record as 85%.

In the experiment with RAW264.7, `COc1cc(/C=C/C(=O)CC(=O)/C=C/c2ccc(OC(=O)c3cc(-c4ccc(F)cc4F)ccc3O)c(OC)c2)ccc1OC(=O)c1cc(-c2ccc(F)cc2F)ccc1O` returned an IC50 greater than 30 µM. Also, in the experiment on Mus musculus [1], the “inhibition (INH)” value was found to be 85%.

Take `COc1cc(/C=C/C(=O)CC(=O)/C=C/c2ccc(OC(=O)Cc3ccccc3Nc3c(Cl)cccc3Cl)c(OC)c2)ccc1O`: the IC50 in the experiment on RAW264.7 is greater than 30 µM. For the same compound, in the experiment with Mus musculus [1], the “inhibition (INH)” value turned out to be 10%.

`COc1cc(/C=C/C(=O)CC(=O)/C=C/c2ccc(OC(=O)c3ccccc3Nc3cccc(C)c3C)c(OC)c2)ccc1OC(=O)c1ccccc1Nc1cccc(C)c1C` showed an IC50 in the experiment on RAW264.7 greater than 30 µM. Further, the “inhibition (INH)” value in the experiment on Mus musculus [1] was 10%.

Consider `COc1ccc2c(c1)c(CC(=O)Oc1ccc(/C=C/C(=O)CC(=O)/C=C/c3ccc(OC(=O)Cc4c(C)n(C(=O)c5ccc(Cl)cc5)c5ccc(OC)cc45)c(OC)c3)cc1OC)c(C)n2C(=O)c1ccc(Cl)cc1`, for which the IC50 in the experiment with RAW264.7 is greater than 30 µM. Also, in the experiment with Mus musculus [1], the “inhibition (INH)” value was 10%.

Compound `COc1cc(/C=C/C(=O)CC(=O)/C=C/c2ccc(OC(=O)c3ccccc3Nc3cccc(C)c3C)c(OC)c2)ccc1O` returned an IC50 in the experiment with RAW264.7 of 28 µM. Also, the “inhibition (INH)” value in the experiment with Mus musculus [1] is on record as 78%.

`CCc1cccc2c3c([nH]c12)C(CC)(CC(=O)Oc1ccc(/C=C/C(=O)CC(=O)/C=C/c2ccc(OC(=O)CC4(CC)OCCc5c4[nH]c4c(CC)cccc54)c(OC)c2)cc1OC)OCC3` (stereo unspecified): the IC50 in the experiment on RAW264.7 is greater than 30 µM.

As for `COc1cc(/C=C/C(=O)CC(=O)/C=C/c2ccc(OC(=O)c3ccccc3OC(=O)c3ccccc3O)c(OC)c2)ccc1OC(=O)c1ccccc1OC(=O)c1ccccc1O`, the inhibition result in the experiment on Mus musculus [3], with Mus musculus [2], with Mus musculus [4], in the experiment on Mus musculus [5] and with Mus musculus [6] was “Active” each time. Besides, the IC50 with RAW264.7 was greater than 30 µM. In the experiment with Mus musculus [1], the “inhibition (INH)” value worked out at 93.3%.

Compound `COc1cc(/C=C/C(=O)CC(=O)/C=C/c2ccc(OC(=O)CCc3nc(-c4ccccc4)c(-c4ccccc4)o3)c(OC)c2)ccc1O` had a 50% inhibitory concentration (IC50) in the experiment on RAW264.7 of 19.3 µM. Moreover, the “inhibition (INH)” value with Mus musculus [1] stood at 75%.

As to `COc1ccc2cc(C(C)C(=O)Oc3ccc(/C=C/C(=O)CC(=O)/C=C/c4ccc(O)c(OC)c4)cc3OC)ccc2c1` (single isomer, unassigned), the IC50 in the experiment with RAW264.7 stood at 18.7 µM. For the same compound, the “inhibition (INH)” value in the experiment on Mus musculus [1] is reported as 87.8%.

For `COc1cc(/C=C/C(=O)CC(=O)/C=C/c2ccc(OC(=O)c3ccccc3O)c(OC)c2)ccc1O`, the inhibition result in the experiment on Mus musculus [7], with Mus musculus [2], in the experiment with Mus musculus [4], in the experiment with Mus musculus [5], in the experiment on Mus musculus [8] and in the experiment on Mus musculus [9] was “Active” each time. The compound also showed an IC50 with RAW264.7 greater than 30 µM. In addition, the inhibition (INH) with Mus musculus [1] came to 91.8%.

For `COc1cc(/C=C/C(=O)CC(=O)/C=C/c2ccc(OC(=O)c3ccccc3O)c(OC)c2)ccc1OC(=O)c1ccccc1O`, the IC50 with RAW264.7 was determined as 6.11 µM. For the same compound, the “inhibition (INH)” value in the experiment on Mus musculus [1] was 38.5%.

`COc1cc(/C=C/C(=O)CC(=O)/C=C/c2ccc(O)c(OC)c2)ccc1O` [CURCUMIN] registered a concentration for half-maximal inhibition (IC50) in the experiment on RAW264.7 of 22.9 µM.

In the experiment with RAW264.7, `COc1cc(/C=C/C(=O)CC(=O)/C=C/c2ccc(OC(=O)c3ccccc3OC(=O)c3ccccc3O)c(OC)c2)ccc1O` registered an IC50 greater than 30 µM. Moreover, in the experiment on Mus musculus [1], the “inhibition (INH)” value was determined as 10%.

As to `CCc1cccc2c3c([nH]c12)C(CC)(CC(=O)Oc1ccc(/C=C/C(=O)CC(=O)/C=C/c2ccc(O)c(OC)c2)cc1OC)OCC3` (stereo unspecified), the IC50 in the experiment on RAW264.7 came to 25.3 µM. Also, the “inhibition (INH)” value in the experiment on Mus musculus [1] was found to be 10%.

As for `COc1cc(/C=C/C(=O)CC(=O)/C=C/c2ccc(OC(=O)CCc3nc(-c4ccccc4)c(-c4ccccc4)o3)c(OC)c2)ccc1OC(=O)CCc1nc(-c2ccccc2)c(-c2ccccc2)o1`, in the experiment with RAW264.7, the IC50 is greater than 30 µM. In the experiment on Mus musculus [1], the “inhibition (INH)” value stood at 10%.

`COc1ccc2cc([C@@H](C)C(=O)Oc3ccc(/C=C/C(=O)CC(=O)/C=C/c4ccc(OC(=O)[C@H](C)c5ccc6cc(OC)ccc6c5)c(OC)c4)cc3OC)ccc2c1` registered an IC50 in the experiment with RAW264.7 greater than 30 µM. Further, the “inhibition (INH)” value with Mus musculus [1] is 10%.

For `COc1cc(/C=C/C(=O)CC(=O)/C=C/c2ccc(OC(=O)C(C)c3ccc(CC(C)C)cc3)c(OC)c2)ccc1O` (stereo unspecified), in the experiment on RAW264.7, the IC50 is greater than 30 µM. In addition, the “inhibition (INH)” value in the experiment with Mus musculus [1] is 91.8%.
